In all, about 300,000 compounds went through this assay and about 4,400 (1.5%) were called active.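 Rule for the calls: active = mean inhibition across valid replicates above about 55% (limit read from the data); inconclusive = mean below that limit but half or more replicates reach it; inactive = mean below it, under half of replicates reach it.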 What follows is part of a selection rich in actives, with near analogues and random picks from the rest.
Experiment: Trypanosoma cruzi replication blockers in host cells – luminescence, NIH3T3 host cells, primary screen (AID 1885);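 note: signal also drops with host cell toxicity which is not excluded here; 0% = plate median of DMSO wells and 100% = zero luminescence signal; higher percent means less beta-gal luminescence so fewer parasites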
Details: T. cruzi beta-gal in NIH3T3, luminescence, 90 h; stronger effect = higher value; concentration not given here
Method in brief: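 Assay system: NIH/3T3 fibroblasts plus reporter T. cruzi. Amount: NIH/3T3 cells, 5,000 per well. Buffer or medium: DMEM, 2% fetal bovine serum. Doses: compound pinned at 50 nL/well, DMSO. Schedule: ≥90 h infection period, 3 h prior cell attachment. Signal: luminescent β-galactosidase signal after 60 min lysis. Read-out: parasite load inhibition, %.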
With `COc1ccc(C(=O)NCC(=O)N/N=C/c2ccc([N+](=O)[O-])o2)cc1OC` the inhibition was -11% (inactive). In the case of `O=C(CSc1cccc2cccnc12)N/N=C/c1cccnc1`, the inhibition is reported as 64.7% (active). For `COc1ccc(C)cc1S(=O)(=O)Nc1cccc(Cl)c1Cl`, the inhibition was 8.72% (inactive). For `CCCc1nc(NCc2ccc3c(c2)OCO3)c2nnn(Cc3ccccc3Cl)c2n1`, the inhibition was 11.9% (inactive). In the case of `CCOC(=O)CNc1nc(Cl)nc(Nc2ccc(OC)cc2OC)n1`, the inhibition is reported as -0.745% (inactive). With `CCn1c(-c2cc(OC)ccc2OC)csc1=Nc1c(C)n(C)n(-c2ccccc2)c1=O` the inhibition was 13.7% (inactive). In the case of `Cc1cc(C)c(C)c(S(=O)(=O)N2CCN(C(=O)c3ccc4c(=O)n5c(nc4c3)CCC5)CC2)c1C`, the inhibition is reported as -5.27% (inactive). For `Cc1ccc(C(=O)NNC(=O)c2ccncc2)cc1S(=O)(=O)N1CCCCC1`, the inhibition was -3.57% (inactive). With `O=C(NCC1CCN(Cc2ccccc2Cl)CC1)Nc1cccc(Cl)c1` the inhibition was 49.4% (inactive). In the case of `CN(c1ccccc1)S(=O)(=O)c1cccc(C(=O)NNC(=O)c2ccncc2)c1`, the inhibition is reported as 5.43% (inactive). For `CCCCn1c(N)c(N(CC(C)C)C(=O)CSc2ccc([N+](=O)[O-])cc2)c(=O)[nH]c1=O`, the inhibition was 6.23% (inactive). For `O=C(CSc1nnnn1-c1ccc(O)cc1)N1N=C(c2ccc3ccccc3c2)CC1c1ccccc1` (stereo not given), the inhibition was 71.2% (active). For `CC(=O)c1sc(NC(=O)CCCOc2ccccc2C)nc1C`, the inhibition was -0.939% (inactive). In the case of `O=c1cnnc(Nc2ccccc2F)[nH]1`, the inhibition is reported as -1.79% (inactive). For `O=C(CSc1ccc(-c2ccc(-n3cccn3)cc2)nn1)Nc1ccc([N+](=O)[O-])cc1`, the inhibition was -0.835% (inactive). For `COc1cccc2sc(Nc3nc(C)c(C(C)=O)s3)nc12`, the inhibition was 89.1% (active). For `O=C(CCCCCn1c(=S)[nH]c2cc3c(cc2c1=O)OCO3)N1CCN(c2ccc(F)cc2)CC1`, the inhibition was 7.91% (inactive). With `COCCN1C(=O)N(c2ccc(Cl)cc2)C(=O)C1CC(=O)Nc1cc(OC)cc(OC)c1` (stereo not given) the inhibition was -12.9% (inactive). In the case of `O=C(Nc1ccc(N2CCCCC2)cc1)c1cc(S(=O)(=O)N2CCOCC2)ccc1F`, the inhibition is reported as 22.8% (inactive). With `COC(=O)c1ccc(SCc2ccccc2)nc1` the inhibition was -10.6% (inactive). With `CCN(CC)CCN(C(=O)c1cccc([N+](=O)[O-])c1)c1nc2ccc(OC)cc2s1` the inhibition was 55.5% (active). For `COc1cccc(NC(=O)CN(C)C(=O)CSCc2nc3scc(-c4cccs4)c3c(=O)[nH]2)c1`, the inhibition was -4.78% (inactive). For `CSc1n[nH]c(=S)n1N`, the inhibition was -10.3% (inactive). With `CC(C)(C)n1cnnc1Sc1ccc([N+](=O)[O-])cn1` the inhibition was -5.35% (inactive). In the case of `Cc1nc2ccccc2nc1N/N=C/c1ccc(O)cc1O`, the inhibition is reported as 60% (active). In the case of `COC(=O)c1c(C)cc(O)c(C)c1O`, the inhibition is reported as -2.6% (inactive). With `COc1ccc(N(CC(=O)Nc2cccc3ccccc23)S(C)(=O)=O)c(OC)c1` the inhibition was -7.06% (inactive). In the case of `CC1CCN(c2ccc(-c3ccc(NC(=O)c4ccco4)cc3)nn2)CC1`, the inhibition is reported as 6.55% (inactive). In the case of `COc1ccc(NC(=S)NCCN2CCC(C)CC2)cc1`, the inhibition is reported as -11.2% (inactive). With `Cc1cc(-c2ccccc2)n2nc(C)c(-c3ccccc3)c2n1` the inhibition was 32.1% (inactive). In the case of `Cc1nc([N+](=O)[O-])nn1C12CC3CC(CC(Br)(C3)C1)C2`, the inhibition is reported as 59.3% (active). In the case of `Cc1nn(C)c(C)c1CN(C(=O)CCc1nnc(Cc2c[nH]c3ccccc23)o1)C(C)C`, the inhibition is reported as 9.23% (inactive). In the case of `O=C(NCCC1CCCCN1S(=O)(=O)c1ccccc1)C(=O)NCC1CCCO1` (stereo not given), the inhibition is reported as -5.32% (inactive). In the case of `CC(=O)c1ccc(NC(=O)c2sc3nc4n(c(=O)c3c2C)CCCCC4)cc1`, the inhibition is reported as -12.8% (inactive). For `COc1ccc2ccccc2c1/C=N/NC(=O)c1cc(C)[nH]n1`, the inhibition was -14.2% (inactive). With `CC(C)Cn1c(N)c(C(=O)NCc2cccs2)c2nc3ccccc3nc21` the inhibition was 59.8% (active). For `CC(C)(C)NCCCOc1ccc(Cl)cc1C(C)(C)C`, the inhibition was 33.9% (inactive). With `COc1ccc(C2CC(c3ccccc3)=NN2C(=O)CSc2nccc(=O)[nH]2)cc1` (stereo not given) the inhibition was -0.127% (inactive). For `CCn1nc(C)c(NC(=O)/C=C/c2ccc(OC)c(COc3ccc(Br)cc3)c2)c1C`, the inhibition was 68.5% (active). For `CCn1c(/C=C/c2ccc([N+](=O)[O-])o2)nc2ccccc2c1=O`, the inhibition was 85.9% (active). In the case of `CCN(Cc1ccccc1)S(=O)(=O)c1cc2c3c(c1)CCN3C(=O)CC2`, the inhibition is reported as -1.06% (inactive). For `CCOc1ccc(/C=N/NC(N)=S)cc1`, the inhibition was 15.1% (inactive). In the case of `Cc1cc(C)c(NC(=O)C[N+](C)(C)CC(O)COc2cccc3ccccc23)c(C)c1` (stereo not given), the inhibition is reported as 39.6% (inactive). For `CCCCOc1ccc(CSC(=N)N)cc1[N+](=O)[O-]`, the inhibition was 38.2% (inactive). For `CC(Sc1nnc(-c2ccccc2F)n1C1CC1)C(N)=O` (stereo not given), the inhibition was -10.8% (inactive). With `COc1ccccc1CN1CCN(Cc2cc(OC)c(OC)cc2OC)CC1` the inhibition was 25.3% (inactive). In the case of `COc1ccc(N2CCC(CNC(=S)Nc3c(C)cccc3C)C2)cc1` (stereo not given), the inhibition is reported as 55.3% (active). For `COC(=O)c1[nH]c2cccc(C)c2c1NC(=O)CN1CCCc2ccccc21`, the inhibition was 4.45% (inactive). For `CCOC(=O)CC1C(=O)NCCN1c1nc2c(C)cccn2c(=O)c1/C=C1\SC(=S)N(C(C)CC)C1=O` (stereo not given), the inhibition was 25.7% (inactive). In the case of `CN1CCc2nc(SC(C(=O)O)c3ccccc3)c(C#N)c(-c3cccs3)c2C1` (stereo not given), the inhibition is reported as 64.4% (active). In the case of `O=C(N/N=C/c1cccc(OC(=O)c2ccc([N+](=O)[O-])cc2)c1)c1cccnc1`, the inhibition is reported as -36.5% (inactive). In the case of `COC(=O)C1=C[C@@H](C(=O)OC)[C@@H]2C3=C(C(=O)[C@]2(C)NC(=O)c2ccccc2)[C@H](C)n2c(=O)n(C)c(=O)n2[C@@H]3C1`, the inhibition is reported as 11.2% (inactive). For `Cc1ccc2nc(N3CCN(C(=O)c4ccco4)CC3)sc2c1`, the inhibition was -3.92% (inactive). For `OCCCNc1nc(-c2ccccc2)c2cc(Cl)ccc2n1`, the inhibition was 18.3% (inactive). With `CS(=O)(=O)N1CCN(C(=O)CSc2ccccc2)CC1` the inhibition was -1.63% (inactive). For `COc1ccccc1C(CNC(=O)c1cccc(NS(=O)(=O)c2ccc(Br)cc2)c1)N(C)C` (stereo not given), the inhibition was 0.0669% (inactive). With `CCC(Oc1ccccc1)C(=O)NCc1cccnc1` (stereo not given) the inhibition was -4.42% (inactive). In the case of `Cc1ccccc1OCC(=O)NNC(=O)c1ccc(-n2cncn2)c([N+](=O)[O-])c1`, the inhibition is reported as 14.2% (inactive). For `COc1ccc(C(=O)N(CCN2CCOCC2)CC(=O)NC2CCCC2)cc1OC`, the inhibition was -3.29% (inactive). For `O=[N+]([O-])c1cc(S(=O)(=O)Nc2cccc(Cl)c2)ccc1N=Nc1c(O)[nH]c2ccccc12`, the inhibition was 61.7% (active).
